The record followed here is ChEMBL document CHEMBL1212802, “Newly identified antibacterial compounds are topoisomerase poisons in African trypanosomes” (Antimicrob Agents Chemother, 2010).

SMILES strings stand for the structures. Calls of active or inactive are those of the source.

Experiment [1] has as its system Trypanosoma brucei brucei. Put plainly: Inhibition of mitochondrion topoisomerase 1A in Trypanosoma brucei brucei MiTat 1.2 strain 427 bloodstream assessed as increase in protein-sensitive linear DNA forms at 0-40 uM. In a few lines:
(§1)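 Free minicircle profiles: 1.2 × 10^7 cells were exposed to compound for 30 min at 37°C. Cells were lysed in SDS/EDTA buffer with or without proteinase K (2 h, 55°C), then treated with RNase A. DNA was run on 1.5% agarose with ethidium bromide and Southern-blotted with a 32P probe to the conserved 124-bp minicircle sequence. Read by phosphorimaging.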

Experiment [2] concerns Trypanosoma brucei brucei. Put plainly: Antitrypanosomal activity against Trypanosoma brucei brucei MiTat 1.2 strain 427 bloodstream assessed as decrease in topoisomerase 2mt level at 0-120 uM. The class given is functional, organism-based. In outline: (§2)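 Western band depletion: 1.2 × 10^7 cells in medium were exposed to compound for 30 min at 37°C. A portion taken just before lysis was lysed in SDS/DTT sample buffer and run on SDS-PAGE. Blots were probed for c-Myc-tagged topoisomerase IAmt (anti-c-Myc) and for topoisomerase IImt (specific antiserum), with enolase as loading control. Free enzyme was quantitated densitometrically.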

Experiment [3] has as its system Trypanosoma brucei brucei. Put plainly: Inhibition of mitochondrion topoisomerase 1A in Trypanosoma brucei brucei MiTat 1.2 strain 427 bloodstream assessed as increase in protein-sensitive linear DNA forms at 60-100 uM. In outline: as §1
Experiment [4] deals with Trypanosoma brucei brucei. Put plainly: Inhibition of topoisomerase in Trypanosoma brucei brucei MiTat 1.2 strain 427 bloodstream assessed as enzyme-DNA cleavable complex at 50 uM (RvB = 2.2 +/- 0.05%). In outline: (§3)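 KSDS assay: cells at 10^7/ml in thymidine-free medium were labelled 1 h at 37°C with [3H]thymidine, washed, and treated 30 min at 37°C with DMSO, 500 μM etoposide or compound, in triplicate. Lysates in SDS/EDTA with calf thymus DNA were heated 10 min at 65°C, then KCl-precipitated and washed, and the precipitate was scintillation-counted. Percent trapped DNA = KSDS cpm ÷ TCA-precipitable cpm of untreated cells.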

The test system of experiment [5] is Trypanosoma brucei brucei. Put plainly: Antitrypanosomal activity against Trypanosoma brucei brucei MiTat 1.2 strain 427 bloodstream assessed as decrease in topoisomerase 2mt level at 0-100 uM. The class given is functional, organism-based. In a few lines:
as §2

Experiment [6] concerns Trypanosoma brucei brucei. Put plainly: Inhibition of mitochondrion topoisomerase 1A in Trypanosoma brucei brucei MiTat 1.2 strain 427 bloodstream assessed as protection of linerarizd minicircle from exonuclase 3 at 63 uM. In outline:
(§4)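 Cells were treated 1 h at 37°C, lysed with SDS, and digested with proteinase K and RNase. DNA was phenol-extracted, precipitated and cleaned up. It was then digested with λ exonuclease (glycine-KOH pH 9.4, MgCl2, BSA) or exonuclease III (Bis-Tris-propane pH 7.0, MgCl2, DTT) for 30 min at 37°C. HindIII-linearized pBluescript served as internal control. Minicircles were detected by Southern blot.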

The test system of experiment [7] is Trypanosoma brucei brucei. As to the kind of experiment: Antitrypanosomal activity against Trypanosoma brucei brucei MiTat 1.2 strain 427 bloodstream assessed as decrease in topoisomerase 1Amt level at 0-120 uM. Format: functional, organism-based. In a few lines: as §2
The subject of experiment [8] is Trypanosoma brucei brucei. Put plainly: Antitrypanosomal activity against Trypanosoma brucei brucei MiTat 1.2 strain 427 bloodstream by acid phosphatase method. Format: functional, organism-based. In outline:
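Bloodstream cells at 2 × 10^5/ml were given 2× serial dilutions of compound (final DMSO ≤1%), quadruplicate wells, for 20–24 h at 37°C. Motility was checked microscopically. p-Nitrophenyl phosphate in acetate buffer pH 5.5 with Triton X-100 was added for 5 h at 37°C, then A405 was read. Three runs; EC50 from Emax model fit; outliers removed by Chauvenet's criterion.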

In experiment [9] the test system is Nucleic Acid. As to the kind of experiment: Binding affinity to plasmid DNA assessed as DNA unwinding in presence of vaccinia virus topoisomerase 1B by electrophoresis. Format: nucleic-acid assay. In outline:
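Supercoiled pBluescript, or pBluescript pre-relaxed with E. coli topoisomerase IA (250 ng), was exposed to a range of compound concentrations in 50 mM Tris HCl pH 7.5, 50 mM NaCl, 5 mM MgCl2. Then 1 pM vaccinia topoisomerase IB was added (1 h, 37°C). Reactions were SDS-quenched, run on 1% agarose in Tris-borate-EDTA, and stained with ethidium bromide.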

Experiment [10] deals with Trypanosoma brucei brucei. Put plainly: Inhibition of mitochondrion topoisomerase 1A in Trypanosoma brucei brucei MiTat 1.2 strain 427 bloodstream assessed as protection of linerarizd minicircle from exonuclase 3 at 25.5 uM. In a few lines:
as §4

The test system of experiment [11] is Trypanosoma brucei brucei. Put plainly: Inhibition of topoisomerase in Trypanosoma brucei brucei MiTat 1.2 strain 427 bloodstream assessed as enzyme -DNA cleavable complex at 50 uM relative to DMSO. In outline:
as §3

The test system of experiment [12] is Trypanosoma brucei brucei. Put plainly: Antitrypanosomal activity against Trypanosoma brucei brucei MiTat 1.2 strain 427 bloodstream assessed as decrease in topoisomerase 1Amt level at 0-100 uM. Format: functional, organism-based. In outline: as §2
The test system of experiment [13] is Trypanosoma brucei brucei. As to the kind of experiment: Inhibition of mitochondrion topoisomerase 1A in Trypanosoma brucei brucei MiTat 1.2 strain 427 bloodstream assessed as protection of linerarizd minicircle from lambda exonuclase at 25.5 uM. In a few lines: as §4
Experiment [14] has as its system Trypanosoma brucei brucei. As to the kind of experiment: Inhibition of mitochondrion topoisomerase 1A in Trypanosoma brucei brucei MiTat 1.2 strain 427 bloodstream assessed as protection of linerarizd minicircle from lambda exonuclase at 63 uM. In a few lines: as §4

Turning to `CN(C)CCc1cc2c(c3c1ccc1ccccc13)OCO2`, the inhibition result in [1], in experiment [6] and in experiment [10] was “Active” throughout. The result in experiment [2] and in [5] was Active. Moreover, the inhibition result in [3], in experiment [13] and in experiment [14] was “inactive” throughout. In addition, in [4], the % DNA in cleavable complexes was 1.9%. In addition, the result in experiment [7] and in experiment [12] was inactive. Also, the half-maximal effective concentration (EC50) in [8] worked out at 6.3 µM. The Activity entry in experiment [9] was “Dose-dependent effect”. Moreover, the Ratio in experiment [11] turned out to be 0.86.
Turning to `O=c1c2cccc3c2c(nn1CN1CCCCC1)-c1ccccc1-3`, the inhibition entry in experiment [1], in experiment [6] and in [10] was “Active” throughout. The result in [2] and in [5] was Active. Further, the inhibition result in [3], in experiment [13] and in [14] was “inactive” in each case. The % DNA in cleavable complexes in experiment [4] was 1.7%. Further, the result in experiment [7] and in experiment [12] was inactive. Also, in experiment [8], the EC50 is 16.9 µM. In addition, the Activity result in experiment [9] was “Dose-dependent effect”. Further, the Ratio in [11] was found to be 0.77.
